Compound activity as filed in PubChem.
In the library only some 3.2% were active in any assay of this set; here they are far more common.
zfTRPN1 agonist: agonists of zebrafish TRPN1 channel; activation, % at 3 µM; actives 0.18% (n = 220,000); AID 1424; HEK293 zebrafish TRPN1-YFP, Fluo-8 calcium fluorescence; 100% = response to 87 µM carbachol;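 active means activation above its plate's cutoff, the mean activation of test wells on that plate plus 3 SD, cut at about 19% in these data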
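System: zebrafish TRPN1-YFP in HEK293 cells / Dosing: 3 µM single point / Timing: dye loading 1 h at 37 °C, then 30 min room temperature / Signal: Fluo-8 calcium fluorescence, excitation 470-495 nm, emission 515-575 nm / Read-out basis: percent activation from peak over basal fluorescence ratio, control-normalized / Control set: high carbachol 87 µM, low DMSO alone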
OX1R antag-1: OX1R (human) antagonism; OX1R-expressing cells, FRET antagonist read-out; inhibition, % at 6.6 µM; actives 1.8% (n = 330,000); in the data active means inhibition mostly above about 38%, no sharp cut-off; inactive means mostly below about 40%
Target sequence (O43613 whole entry, looked up): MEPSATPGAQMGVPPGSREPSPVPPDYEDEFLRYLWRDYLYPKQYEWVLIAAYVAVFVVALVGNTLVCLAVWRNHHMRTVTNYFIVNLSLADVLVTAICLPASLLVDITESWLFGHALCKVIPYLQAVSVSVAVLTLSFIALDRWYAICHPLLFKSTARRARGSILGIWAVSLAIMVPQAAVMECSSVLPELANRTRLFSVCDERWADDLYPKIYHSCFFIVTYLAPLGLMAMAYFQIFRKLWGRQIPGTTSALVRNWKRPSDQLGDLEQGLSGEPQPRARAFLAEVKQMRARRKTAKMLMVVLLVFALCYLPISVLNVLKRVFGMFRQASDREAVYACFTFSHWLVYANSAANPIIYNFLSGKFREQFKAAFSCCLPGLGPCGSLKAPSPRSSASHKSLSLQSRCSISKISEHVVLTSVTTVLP
GPR7 antagonist: antagonists of human GPR7 (neuropeptides B/W receptor 1); P48145; GPR7-expressing cells, fluorescence antagonist assay; inhibition, % at 4.4 µM; actives 1.1% (n = 290,000); in the data active means inhibition above about 16%, passing the limit was not always enough;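 further: cells stimulated with the agonist NPW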
TRPML3 agonist: human mucolipin-3 channel agonism; activation, % at 3 µM; actives 0.29% (n = 220,000); Q8TDD5; HEK293 TRPML3-YFP, Fluo-8 calcium fluorescence; 100% = the carbachol control signal;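 active means activation above its plate's cutoff, the mean activation of the plate's test wells plus 3 SD, cut at about 12% in these data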
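Test system – HEK293 line with stable expression of human TRPML3-YFP channel · Control set – carbachol 87 µM final as high control (100%), DMSO as low control (0%) · Signal – Fluo-8 calcium dye fluorescence, ex 470-495, em 515-575 nm · Incubation – 1-h 37 °C dye load, 5-s basal, 120-s post-compound reads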
CHO parental Ca: counter-screen: ATP calcium response change in parental CHO cells; parental CHO-K1, ATP-induced calcium, Fluo-8 fluorescence; actives 0.63% (n = 330,000); inhibition, % at 5.6 µM;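 active means inhibition above that plate's mean sample inhibition plus 3 SD, cut at about 26% in these data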
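Assay system: parental CHO cells; Read-out basis: percent inhibition of ATP-evoked calcium rise, normalized to controls; Benchmarks: ATP and no-ATP DMSO wells; Compound dosing: single nominal dose of 5.6 µM per compound; Signal: Fluo-8 calcium dye fluorescence; Also added: ATP as calcium-mobilizing challenge; Repeats: singlicate.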
OX1R antag-2: antagonists of human orexin 1 receptor. AID 434989. actives 0.43% (n = 330,000). CHO/OX1R cells, Fluo-8 calcium fluorescence, orexin A. inhibition, % at 5 µM;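 active means inhibition above its plate's threshold, mean inhibition of all tested compounds on the plate plus 3 SD, cut at about 37% in these data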
GPR7 antag cf: confirmation of human GPR7 antagonists. AID 1952. shares compounds with GPR7 antagonist. inhibition, % at 4.4 µM. GPR7-expressing cells, calcium fluorescence antagonist mode. actives 52% (n = 2,400); in the data active means inhibition above about 24%;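 further: stimulated with the GPR7 agonist NPW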
MCHR1 antag: counter-screen for GPR7 antagonists: antagonists of human MCHR1; shares compounds with GPR7 antagonist; AID 2148; inhibition, % at 4.4 µM; MCHR1-expressing cells, fluorescence antagonist assay; actives 62% (n = 2,400); in the data active means inhibition above about 22%
Hits are given with their value; - = inactive; . = no result given.

SMILES | zfTRPN1 agonist | OX1R antag-1 | GPR7 antagonist | TRPML3 agonist | CHO parental Ca | OX1R antag-2 | GPR7 antag cf | MCHR1 antag
Cc1cc(C)n(-c2nc(NCCN(C)C)c3c4c(sc3n2)CCCC4)n1 | - | - | 24 | - | - | - | 27 | 30
Cc1cc(C)nc(N/N=C/c2ccccc2Cl)n1 | - | - | 23 | - | - | - | - | -
CCN(CC)c1ccc(/C=N/NC(=O)c2ccco2)cc1 | - | - | - | - | - | - | . | .
CC(C)(C)c1ccc(C(=O)OC/C(O)=C(\C#N)c2nc3ccccc3s2)cc1 | - | - | - | - | - | - | . | .
Cc1cc(C)cc(NC(=O)CCN2CCOCC2)c1 | . | - | - | . | - | - | . | .
CCN(CC)S(=O)(=O)c1cc(NC(=O)CCCOc2ccc(C(C)=O)cc2)ccc1C | - | - | - | - | - | - | . | .
COC(=O)C1CCN(C2CC(=O)N(c3cc(C)cc(C)c3)C2=O)CC1 (stereo unspecified) | - | - | - | - | - | - | . | .
CC(C)C[C@H]1CN=C(Nc2ccccc2)N1CCCC1CCCCC1 | . | - | 55 | . | - | - | 53 | 39
O=C(NCc1ccco1)/C(=C\c1ccc(F)cc1)NC(=O)c1ccco1 | . | - | 29 | . | - | - | - | -
CCOC(=O)c1ccc2[nH]c3c(c2c1)CCCC3O (stereo unspecified) | - | - | - | - | - | - | . | .
Cc1cc(C)nc(NC(=O)c2ccc(C)c([N+](=O)[O-])c2)n1 | - | - | - | - | - | - | . | .
Cc1ccc2c(c1)N(C(=O)CCC(=O)N1CCN(c3ccccn3)CC1)CC(C)O2 (stereo unspecified) | . | - | 31 | . | - | - | - | -
CCCCN1/C(=C/c2ccc3ccccc3[n+]2CC)Sc2ccccc21 | 52 | . | 85 | 21 | . | . | 81 | 79
O=C(Nc1ccc(Cl)cc1)Nc1nc(-c2ccccc2O)cs1 | - | - | 31 | - | 74 | 41 | 67 | 62
CCCNC(=O)Cn1c(=O)/c(=C\c2ccc(-c3cccc([N+](=O)[O-])c3)o2)s/c1=C\C(=O)C(C)(C)C | - | - | - | - | - | - | . | .
Nc1nc(Cl)cc(N2CCC(c3cc(-c4ccc(Cl)cc4)n[nH]3)CC2)n1 | - | - | 38 | - | 34 | 54 | 26 | 72
Cc1ccccc1-n1ccnc1SCC(=O)NCC1CCCO1 (stereo unspecified) | . | - | 26 | . | - | - | - | -
CC(C)(C)c1ccc(NC(=O)C2=CN3CCS(=O)(=O)N=C3C=C2)cc1 | . | - | . | . | - | - | . | .
O=C(Oc1ccc2ccc(=O)oc2c1)c1ccc([N+](=O)[O-])cc1 | . | - | - | . | - | - | . | .
FC(F)c1nc2ccccc2[nH]1 | - | - | - | - | - | - | . | .
O=[N+]([O-])c1ccc(-c2csc3[n+]2CCS3)cc1 | - | 74 | 29 | - | - | - | - | -
CC(=O)N(C)c1ccc(OCC(O)Cn2c(C)nc3ccccc32)cc1 (stereo unspecified) | - | - | - | - | - | - | . | .
CN(CC(=O)Nc1ccccc1Cl)C(=O)c1cccc(S(=O)(=O)N2CCN(c3ccc(F)cc3)CC2)c1 | . | - | 31 | . | - | - | 24 | 53
Cc1cc(C(=O)CSc2nnc(-c3cccs3)n2Cc2ccccc2)c(C)n1C | - | - | - | - | - | - | . | .
COc1cc(N2CCCC2)c(OC)cc1/C=C1/NC(=S)NC1=O | 60.5 | - | 32.0 | 17.3 | 32.0 | 63.5 | 41.2 | 36.1
SMILES | zfTRPN1 agonist | OX1R antag-1 | GPR7 antagonist | TRPML3 agonist | CHO parental Ca | OX1R antag-2 | GPR7 antag cf | MCHR1 antag
CCCCCC(NC(=O)C1CCN(C(=O)[C@@H](NS(=O)(=O)c2ccc(C)cc2)C(C)C)CC1)C(=O)O (stereo partly specified) | . | - | - | . | - | - | . | .
CCn1c(CNC(=O)C2CCCCC2)cc2cc(C)ccc21 | . | . | 28 | . | . | . | - | -
O=C(Nc1cccc(Cl)c1)c1cc(S(=O)(=O)NCCc2ccc(Cl)cc2)ccc1F | - | - | 21.0 | - | - | - | - | 42.5
CCCCNCC(O)(c1ccc(Cl)cc1)c1ccc(Cl)cc1 | - | - | 27.3 | - | - | - | 55.2 | 64.5
CN(C)CCCN(C(=O)CCc1ccccc1)c1nc2ccc(Cl)cc2s1 | - | - | 23 | - | - | - | 73 | 85
CCN(CC)C(=O)[C@H]1CC(CC(=O)NCc2ccco2)C(=O)N2CCc3c([nH]c4ccc(OC)cc34)[C@]12C (stereo partly specified) | . | - | . | . | - | - | . | .
